In PubChem BioAssay AID488780 (The Scripps Research Institute Molecular Screening Center, 2010):
Active and inactive are the calls of the source.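 Rule for the calls: active = IC50 at or below 5 µM; inactive = the rest.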

Molecular target: Steroidogenic factor 1 (Homo sapiens) (UniProt Q13285)
Assay: dose-dependent SF-1 transcriptional inhibition – cell-based, luminescence, selectivity assay for LRH1 inverse agonist project, dose response (AID 488780)
Details: HEK293T SF-1 5xSFRE luciferase reporter, 20 h
Outline: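 Material: HEK293T with SF-1 and 5xSFRE luciferase reporter; Dosing: Nine-point dilution series, nominal top 10 µM; Incubation: 24 h bulk transfection before replating, then 20 h compound exposure; Signal: luminescence from SFRE-driven luciferase; Evaluation: IC50 from percent inhibition versus DMSO; Control set: DMSO-treated cells as normalization reference; Replicates: triplicate.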

Sequence of Steroidogenic factor 1 (Homo sapiens) (Q13285 whole entry, looked up): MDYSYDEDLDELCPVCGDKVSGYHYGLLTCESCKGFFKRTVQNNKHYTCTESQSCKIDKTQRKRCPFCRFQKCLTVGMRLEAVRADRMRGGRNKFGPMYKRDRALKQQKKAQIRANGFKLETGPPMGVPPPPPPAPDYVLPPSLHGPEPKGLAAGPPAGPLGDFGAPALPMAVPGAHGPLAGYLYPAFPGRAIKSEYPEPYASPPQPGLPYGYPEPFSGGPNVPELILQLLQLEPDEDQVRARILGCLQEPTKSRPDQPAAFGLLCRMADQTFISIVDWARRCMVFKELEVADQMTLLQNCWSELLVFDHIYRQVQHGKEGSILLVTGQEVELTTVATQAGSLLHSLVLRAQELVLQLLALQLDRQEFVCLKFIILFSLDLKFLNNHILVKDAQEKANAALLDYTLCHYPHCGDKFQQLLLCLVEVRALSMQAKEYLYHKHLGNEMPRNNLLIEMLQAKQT

IC50, inactive:
O=c1cc(N2CCN(C3CCCCC3)CC2)[nH]c(=O)n1C1CCCCC1
O=c1cc(N2CCN(c3cccc(Cl)c3)CC2)[nH]c(=O)n1C1CCCCC1 > 10 µM

Same assay, conditions: HEK293T SF-1 5xSFRE luciferase reporter, 20 h; at 10 µM (top of the series)

Fold change, <1 = inhibition, inactive:
CC(C)Cn1c(=O)cc(N2CCN(c3cccc(C(F)(F)F)c3)CC2)[nH]c1=O
Cc1cc(C)cc(N2CCN(c3cc(=O)n(C4CCCCC4)c(=O)[nH]3)CC2)c1
Cn1c(=O)cc(N2CCN(c3cccc(Cl)c3)CC2)[nH]c1=O
CCn1c(=O)cc(N2CCN(c3cccc(C(F)(F)F)c3)CC2)[nH]c1=O
O=c1cc(N2CCN(c3cccc(Cl)c3Cl)CC2)[nH]c(=O)n1C1CCCCC1
O=c1cc(N2CCN(Cc3ccc(Cl)cc3)CC2)[nH]c(=O)n1C1CCCCC1
O=c1cc(N2CCN(c3cccc(C(F)(F)F)c3)CC2)[nH]c(=O)n1C1CCCCC1
O=c1cc(N2CCN(c3ccccc3)CC2)[nH]c(=O)n1C1CCCCC1
O=c1cc(N2CCN(c3ccnc4cc(Cl)ccc34)CC2)[nH]c(=O)n1C1CCCCC1
CCn1c(=O)cc(N2CCN(c3cccc(Cl)c3)CC2)[nH]c1=O
O=c1cc(N2CCN(c3cccc(Cl)n3)CC2)[nH]c(=O)n1C1CCCCC1
C=CCn1c(=O)cc(N2CCN(c3cccc(C(F)(F)F)c3)CC2)[nH]c1=O
O=c1cc(N2CCN(c3ccccn3)CC2)[nH]c(=O)n1C1CCCCC1
O=c1cc(N2CCN(c3nc(-c4ccccc4)ns3)CC2)[nH]c(=O)n1C1CCCCC1
